Results on four molecules are retold here after ChEMBL document CHEMBL1142726, “In search of a novel anti-HIV drug: multidisciplinary coordination in the discovery of 4-[[4-[[4-[(1E)-2-cyanoethenyl]-2,6-dimethylphenyl]amino]-2- pyrimidinyl]amino]benzonitrile (R278474, rilpivirine)” (J Med Chem, 2005).

For data set [1], the system named is Human immunodeficiency virus 1. Kind of data set: Effective concentration against human immunodeficiency virus type 1 K103N mutant strain. The data set is classed as functional, organism-based. Summed up:
(§1)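 MT-4 human T cells infected with wild-type or mutant HIV-1, exposed to a range of compound concentrations in medium with 10% fetal calf serum. After 5 days at 37 °C, viability of infected and mock-infected cells was read by automated MTT colorimetric assay. […] 95% confidence limits are approximately EC50/4 to EC50×4.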

For data set [2], the system named is Human immunodeficiency virus 1. Kind of data set: Effective concentration against rhuman immunodeficiency virus type 1 K103N and Y181C mutant strains. It counts as functional, organism-based.
For data set [3], the system named is Human immunodeficiency virus 1. Kind of data set: Effective concentration against rhuman immunodeficiency virus type 1 L100I mutant strain. The data set is classed as functional, organism-based. The gist of the method: as §1
Data set [4] deals with Human immunodeficiency virus 1. Kind of data set: Effective concentration against human immunodeficiency virus type 1 Y188L mutant strain. The data set is classed as functional, organism-based. Summed up:
as §1

The subject of data set [5] is Human immunodeficiency virus 1. Kind of data set: Effective concentration against human immunodeficiency virus type 1 G190S mutant strain. The data set is classed as functional, organism-based. The gist of the method:
as §1

Data set [6] deals with Human immunodeficiency virus 1. Kind of data set: Effective concentration against rhuman immunodeficiency virus type 1 Y181C mutant strain. It counts as functional, organism-based. Summed up:
as §1

The test system of data set [7] is Human immunodeficiency virus 1. Kind of data set: Effective concentration against human immunodeficiency virus type 1 wild type. The data set is classed as functional, organism-based. The gist of the method:
as §1

Data set [8] in a line: Area under the concentration time curve value in rat (intravenous dosage of 4 mg/kg) was determined. Conditions: in vivo. The data set is classed as ADME, organism-based. On the set-up: dose 4 mg/kg, route intravenous. The gist of the method: (§2)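 Pharmacokinetics after single iv dosing of drug formulated in PEG 400. Species: Sprague-Dawley rat (4 mg/kg), beagle dog, cynomolgus monkey and white New Zealand rabbit (1.25 mg/kg each). Elimination half-life (t1/2) and exposure (AUCinf) calculated from plasma concentration–time data.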

A short description of data set [9]: Half life in rat was determined after oral administration. The data set is classed as ADME, organism-based. Particulars: in vivo. The gist of the method: (§3)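 Oral administration of drug formulated in PEG 400 to Sprague-Dawley rat and beagle dog. Elimination half-life calculated from plasma concentration–time data.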
Data set [10] is described as follows: Half life in dog was determined by intravenous administration. The data set is classed as ADME, organism-based, Canis lupus familiaris. Conditions: in vivo. Summed up:
as §2

For data set [11], the system named is Human immunodeficiency virus 1. Kind of data set: Effective concentration against human immunodeficiency virus type 1 L100I mutant strain. The data set is classed as functional, organism-based. The gist of the method: as §1
A short description of data set [12]: Area under the concentration time curve in dog (intravenous dosage of 1.25 mg/kg) was determined. The data set is classed as ADME, organism-based, Canis lupus familiaris. On the set-up: dose 1.25 mg/kg, route intravenous. Particulars: in vivo. The gist of the method: as §2
Data set [13] has as its system Human immunodeficiency virus 1. Kind of data set: Effective concentration against rhuman immunodeficiency virus type 1 wild type mutant strain. It counts as functional, organism-based. Summed up:
as §1

Data set [14] in a line: Half life in rat was determined after intravenous administration. The data set is classed as ADME, organism-based. Particulars: in vivo. The gist of the method: as §2
Data set [15] can be described thus: Area under the concentration time curve in monkey (intravenous dosage of 1.25 mg/ kg) was determined. The data set is classed as ADME. Particulars: cercopithecidae, in vivo. The gist of the method:
as §2

Data set [16] is described as follows: Area under the concentration time curve in rabbit (intravenous dosage of 1.25 mg/kg) was determined. The data set is classed as ADME, organism-based, Oryctolagus cuniculus. On the set-up: dose 1.25 mg/kg, route intravenous. Particulars: in vivo. Summed up:
as §2

Data set [17] has as its system Human immunodeficiency virus 1. Kind of data set: Effective concentration against human immunodeficiency virus type 1 Y181C mutant strain. It counts as functional, organism-based. Summed up:
as §1

Data set [18] is described as follows: In vivo half life in dog was determined after oral administration. It counts as ADME, organism-based, Canis lupus familiaris. The gist of the method:
as §3

Data set [19] deals with Human immunodeficiency virus 1. Kind of data set: Effective concentration against human immunodeficiency virus type 1 K103N and Y181C mutant strains. The data set is classed as functional, organism-based. Summed up: as §1
Data set [20] deals with Human immunodeficiency virus 1. Kind of data set: Effective concentration against human immunodeficiency virus type 1 wild type strain. The data set is classed as functional, organism-based.
Data set [21] has as its system Human immunodeficiency virus 1. Kind of data set: Effective concentration against human immunodeficiency virus type 1 in K103N mutant strain. The data set is classed as functional, organism-based. Summed up: as §1
Data set [22] has as its system Human immunodeficiency virus 1. Kind of data set: Effective concentration against human immunodeficiency virus type 1Y181C mutant strain. It counts as functional, organism-based. Summed up: as §1
Data set [23] concerns Human immunodeficiency virus 1. Kind of data set: Effective concentration against human immunodeficiency virus type 1 wild type srtain. The data set is classed as functional, organism-based. The gist of the method:
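MT-4 human T-cells infected with wild-type HIV-1 and exposed to a range of compound concentrations in medium with 10% fetal calf serum. After 5 days at 37 °C, viability was read by automated MTT colorimetric assay, with mock-infected cells run in parallel.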

For data set [24], the system named is Human immunodeficiency virus 1. Kind of data set: Effective concentration against human immunodeficiency virus type 1 K103N and Y181C mutant strain. The data set is classed as functional, organism-based. Summed up: as §1
The test system of data set [25] is Human immunodeficiency virus 1. Kind of data set: Effective concentration against human immunodeficiency virus type 1 Y181C mutant was determined. It counts as functional, organism-based. Summed up: as §1

pEC50: −log10 of the molar value.

For the molecule `Cc1ccnc2c1NC(=O)c1cccnc1N2C1CC1` [NEVIRAPINE], the pEC50 (in general, the negative decadic logarithm of the EC50, by convention in mol/L) in [1] was 5.54; in data set [2] it was 5.00; in [3], 6.22; in [4] it was 5.00; in data set [5], 6.00; in [6], 5.00. The molecule also showed a pEC50 in data set [7] of 7.09.
As for `Cc1cc(/C=C/C#N)cc(C)c1Nc1ccnc(Nc2ccc(C#N)cc2)n1` [RILPIVIRINE], the pEC50 in data set [1] is 9.52; in data set [11], 9.40; in [13], 9.40; in data set [4] it was 8.70; in data set [5], 10.00; in [17], 8.89. Moreover, in data set [19], the negative logarithm of the EC50 (pEC50) was 9.00. The AUC (as a rule, the area under the concentration-time curve, a measure of exposure) in data set [8] turned out to be 3100 ng·h/mL; in data set [12], 8700 ng·h/mL; in [15] it was 1400 ng·h/mL; in data set [16] it was 44000 ng·h/mL. The half-life – broadly, the time needed for the level to fall by half in the phase considered – is 2.8 h in [9], 31 h in [10], 4.4 h in [14] and 39 h in data set [18].
Regarding `Cc1cc(C)c(Nc2ccnc(Nc3ccc(C#N)cc3)n2)c(C)c1` [DAPIVIRINE], the pEC50 is 8.92 in data set [20]; 7.96 in data set [11]; 7.43 in data set [4]; 8.70 in [5]; 8.70 in data set [21]; 8.15 in data set [22].
Regarding `O=C1Nc2ccc(Cl)cc2[C@@](C#CC2CC2)(C(F)(F)F)O1` [EFAVIRENZ], the pEC50 in data set [1] was 7.55; in [23] it was 8.85; in data set [24], 7.43; in data set [25], 8.70; in [11], 7.46; in [4], 7.11. Further, in data set [5], the pEC50 was 6.56.
